A short description of series [1]: Drug uptake in human HL60 cells at 15 uM for 15 hrs by DBCO-488 probe based fluorescence confocal microscopy. It counts as ADME, cell-based. Conditions: hl-60, 15 h; call rule not given here. The procedure, abridged:
(§1)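 HL-60 cells treated with azido-bearing compound (15 μM, 15 h); DMSO-diluted control. Cells fixed in 99% alcohol, permeabilized with 0.1% Triton X-100 in PBS for 15 min, then washed. Copper-free labeling with DBCO-488 (2 μM) plus 0.5 mg/mL BSA in PBS for 6 h. RedDot2 nuclear and CellBrite Blue membrane counterstains; imaged by confocal fluorescence microscopy.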

Series [2] deals with HL-60. As to the kind of experiment: Cytotoxicity against human HL60 cells assessed as cell growth inhibition after 48 hrs by MTT assay. It counts as functional, cell-based. Conditions: HL-60, 48 h. The procedure, abridged:
(§2)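 Cells from ATCC; HL-60 grown in IMDM, PC-3 in RPMI 1640, HT29 in DMEM, each with 10% FBS and penicillin/streptomycin, 37 °C, 5% CO2. Cells incubated without or with compound at the indicated concentrations and times. Mitochondrial MTT reduction read at 570 nm on a plate reader. IC50 given as mean ± SD of at least three independent experiments.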
In general terms: Tetrazolium assays rely on reduction of a dye to a coloured formazan, in cell work by metabolically active cells.

In another series the test system is HT-29. Description: Cytotoxicity against human HT-29 cells assessed as cell growth inhibition after 48 hrs by MTT assay. Type of series: functional, cell-based. Conditions: HT-29, 48 h. The procedure, abridged: as §2
Series [3] is described as follows: Drug uptake in human HL60 cell membrane at 15 uM for 15 hrs by DBCO-488-based fluorescence confocal microscopy. It counts as ADME, cell membranes. To be noted: hl-60, 15 h. The procedure, abridged:
as §1

In the next series the test system is PC-3. As to the kind of experiment: Cytotoxicity against human PC3 cells assessed as cell growth inhibition after 48 hrs by MTT assay. Type of series: functional, cell-based. Conditions: PC-3, 48 h. The procedure, abridged:
as §2

In series [4] the test system is HL-60. As to the kind of experiment: Induction of mitochondrial membrane depolarization in human HL60 cells after 24 hrs by JC-1 staining based flow cytometry. Type of series: functional, cell-based. In outline: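 HL-60 cells exposed to a range of compound concentrations under the MTT culture conditions, untreated control included. After 1 day, cells stained with JC-1 (final 2 μM) at 37 °C for 30 min, then harvested. Flow cytometry gives the percentage loss of mitochondrial membrane potential.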
For orientation: A flow cytometer gives signals particle by particle.

pIC50: −log10 of the molar value.

Take `CC1(C)CC[C@]2(C(=O)O)CC[C@]3(C)C(=CC[C@H]4C3(C)CC[C@H]3C(C)(C)[C@@H](O[C@@H]5O[C@H](CO)[C@@H](O)[C@H](O)[C@H]5NC(=O)CCc5cn(-c6cc7ccc(O)cc7oc6=O)nn5)CC[C@@]34C)[C@@H]2C1` (single isomer, unassigned): the Drug uptake entry in series [1] is reported as “Active”.

Take `CC1(C)CC[C@]2(C(=O)O)CC[C@]3(C)C(=CC[C@@H]4[C@@]5(C)CC[C@H](O[C@@H]6O[C@H](CO)[C@@H](O)[C@H](O)[C@H]6NC(=O)CN=[N+]=[N-])C(C)(C)[C@@H]5CC[C@]43C)[C@@H]2C1`: the pIC50 (as a rule, the IC50 on a negative log10 scale, so that one unit is a factor of ten) was 5.04 with HL-60 [2], 4.64 with HT-29 and 4.65 with PC-3. Besides, the Drug uptake result in series [3] was “Active”.

For the molecule `C#CCCC(=O)N[C@H]1[C@H](O[C@H]2CC[C@]3(C)[C@H]4CC=C5[C@@H]6CC(C)(C)CC[C@]6(C(=O)O)CC[C@@]5(C)[C@]4(C)CC[C@H]3C2(C)C)O[C@H](CO)[C@@H](O)[C@@H]1O`, the results for the pIC50 in the series on HL-60 [2], in the series with HT-29 and with PC-3 were 4.97, under 4.52 and under 4.52, respectively. In addition, in series [3], the Drug uptake result is listed as “Active”.

With `CCCCCCC(=O)N[C@H]1[C@H](O[C@H]2CC[C@]3(C)[C@H]4CC=C5[C@@H]6CC(C)(C)CC[C@]6(C(=O)O)CC[C@@]5(C)[C@]4(C)CC[C@H]3C2(C)C)O[C@H](CO)[C@@H](O)[C@@H]1O`, the pIC50 in the series on HL-60 [2] was 5.55; in the series on HT-29 it was under 4.52; with PC-3 it was under 4.52. Moreover, the Activity entry in the series on HL-60 [4] is “Dose-dependent effect”.

These data come from ChEMBL document CHEMBL4138179, “Design, synthesis and cytotoxic activity of N-Modified oleanolic saponins bearing A glucosamine” (Eur J Med Chem, 2018).
